UPR CHOP act = activators of apoptotic arm of unfolded protein response (CHOP). activation, % at 10 µM. AID 449763. CHO-CHOP luciferase reporter, UPR activation, luminescence; percent of tunicamycin response over DMSO baseline. 330,000 tested, 0.34% active;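 active = at 10 µM dose, activation of 40% or more, normalized to positive control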;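 note: 100% = tunicamycin at 10 µg/mL and 0% = DMSO alone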
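measured by = luciferase luminescence | assay system = CHO-CHOP cells, stable luciferase reporter of PERK-eIF2a-CHOP signalling | amount = 500 reporter cells seeded per well | timing = 6 h compound exposure at 37 °C after overnight seeding | controls = positive tunicamycin 10 µg/mL, negative DMSO alone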
697 NFkB inh = lowers PMA/ionomycin-induced NF-kB signal in 697 B cells. 697 B-cell NF-kB luciferase reporter, 16 h. inhibition, % at 4 µM. 330,000 tested, 0.33% active. AID 435022; in the data active = inhibition above about 35%
CHOP inh = inhibitors of CHOP induction in ER stress response; CHO-K1 CHOP-promoter luciferase, tunicamycin-induced, 15-18 h; inhibition, % at 10 µM; 220,000 tested, 3.8% active;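 active = compounds that reduced the stress-induced luciferase reporter signal by more than about 70% of percent inhibition, limit read from the data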;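 note: 0% = tunicamycin plus vehicle and 100% = wells without tunicamycin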
Jurkat NFkB inh = inhibitors of the PMA/ionomycin-induced NF-kB reporter in Jurkat cells. inhibition, % at 4 µM. PMA/ionomycin-induced NF-kB luciferase reporter, luminescence. 330,000 tested, 0.53% active. AID 435003; in the data active = inhibition above about 50%
UPR XBP1 act = activators of adaptive arm of unfolded protein response (XBP1); AID 463104; 330,000 tested, 0.33% active; CHO-XBP1 luciferase reporter, IRE1-XBP1 UPR activation, luminescence; percent of tunicamycin response, DMSO as zero; activation, % at 20 µM;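 active = versus positive control, 20 µM dose yields 30% or more activation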;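 note: 100% = tunicamycin at 10 µg/mL and 0% = DMSO only wells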
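Material: IRE1-XBP1 luciferase reporter CHO line / Quantity: one thousand reporter cells per well / Buffer or medium: F12 with 10% serum / Compound: 20 µM single concentration, DMSO 1% / Times: 6 h treatment, 37 °C / Detection: Steady-Glo luciferase glow luminescence, 10 min after reagent addition / Benchmarks: tunicamycin high, DMSO low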
Gli-Sufu antag = Gli-Sufu pathway antagonism; Sufu-KO-LIGHT fibroblasts, Gli luciferase reporter luminescence; 340,000 tested, 0.74% active; inhibition, % at 5 µM; AID 588413;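 active = inhibition above about 55%, limit read from the data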;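 note: 0% = DMSO-treated cells and 100% = wells with medium but no cells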
The depositor's hits bear a star; x = no result given. Only some compounds are listed: those with a hit (about 3.9% of all), similar ones and a draw of the others.

SMILES	UPR CHOP act	697 NFkB inh	CHOP inh	Jurkat NFkB inh	UPR XBP1 act	Gli-Sufu antag
COc1cc(/C=C2\SC(c3ccc(C)cc3)=NC2=O)cc(OC)c1O	5	3	58	10	2	46
CCN(CC)CCN(C(=O)c1cc2c(ccc3ccccc32)oc1=O)c1nc2cc3c(cc2s1)OCCO3	19	-93	x	-74	210*	28
O=C(NN=Cc1c(O)ccc2ccccc12)c1ccncc1	x	x	x	x	x	87*
CN1/C(=C/c2cc[n+](C)c3ccccc23)C=Cc2ccccc21	x	x	37	x	x	89*
CCCCn1c(N)c(N(CCOC)C(=O)COC(=O)COc2cc(C)c(Cl)cc2C(C)C)c(=O)[nH]c1=O	1	11	x	7	1	-9
CCOC(=O)C(=Cc1ccc(Br)cc1)C(=O)OCC	x	x	105*	x	x	0
C=CCn1c(SCCOc2ccccc2)nnc1C(C)NC(=O)c1ccccc1 (centres undefined)	2	11	12	7	2	1
CCN1CCN(Cc2ccc(NC(=O)c3ccc(C)c(NC(=O)c4cncc(-c5cccs5)c4)c3)cc2C(F)(F)F)CC1	x	x	x	x	x	72*
CCOC(=O)CNc1nc(C(C)(C)C)nc2c1nnn2Cc1ccccc1	1	-19	x	19	-4	-2
Cc1cc(NC(=O)CSc2nc(C(C)C)nc3sc4c(c23)CCCC4)no1	1	-34	77*	15	6	13
O=C1/C(=C/c2ccc([N+](=O)[O-])cc2)C=C(c2ccccc2)N1c1ccc(O)cc1	16	15	81*	14	13	33
CC1=C(OC(=O)c2ccc(Br)cc2)C(C)(C)C(c2ccccc2)OC1=O (centres undefined)	3	-14	37	-11	-6	-2
CCCNCC1C(Oc2ccc(Cl)cc2Cl)C(=O)N1c1cccc(C)c1C (centres undefined)	-1	-7	-2	1	-2	27
O=C(c1ccccc1Nc1ccc(SC(F)F)cc1)N1CCCCCC1	-1	3	86*	3	-1	6
C=CCSC(=S)NC1CCS(=O)(=O)C1 (centres undefined)	7	-10	70*	0	-6	13
CN(C)C/C(Cl)=C(\Cl)c1ccccc1	0	19	77*	-2	-6	4
COc1ccccc1N1CCN(C(=O)c2ccc(C(C)(C)C)cc2)CC1	0	-23	96*	-1	-1	-6
COc1ccc(CC(=O)NNC(=O)c2ccco2)cc1OC	0	5	x	7	1	17
CCc1ccc(CN(C)C(=O)C2=CC=CN3CCS(=O)(=O)N=C23)cc1	1	-20	x	4	-1	-7
COc1ccc(/C=C2\NC(=O)C(C=NCc3ccccc3)=C2O)cc1	2	15	26	-15	2	-11
CC(C)(C)c1ccc(C(=O)Nc2ccccc2NC(=O)c2ccco2)cc1	0	1	72*	-5	-1	8
CCCc1cc(C(=O)OC)c(NC(=O)OCC)s1	-1	8	74*	-4	-2	-1
CSCCC(NC(=O)c1ccccc1Cl)C(=O)NNC(=O)c1ccncc1 (centres undefined)	0	5	x	8	-3	-10
COc1cccc(-c2cc(C(F)(F)F)nc(N3CCC(C)CC3)n2)c1	0	-1	16	1	-1	2
Cn1c2ccccc2c2cc(/C=N/NC(=O)c3ccc(N)cc3)ccc21	1	3	x	6	1	-2
COc1ccc(OC)c(/C=N\NC(=O)c2ccc(-c3ccccc3)cc2)c1	1	21	x	5	-2	-4
CS(=O)(=O)c1cc([N+](=O)[O-])c(Sc2nc3ccccc3[nH]2)c([N+](=O)[O-])c1	-6	-14	80*	-8	-5	-12
O=C(CN1C(=O)NC2(CCCC2)C1=O)N1CCN(c2ccccc2Cl)CC1	2	-13	x	-13	-1	-11
Cc1nc(NC(=O)/C=C/c2ccccc2)sc1C(=O)Nc1ccccc1	2	-4	92*	5	-1	4

Compound activity deposited in PubChem BioAssay by several laboratories.
